Bioassay records from PubChem BioAssay.
Sampled rows, rich in hits. Any-hit rate of the full collection: about 1.9%.
Ins promoter up: MIN6 insulin promoter up-regulation; MIN6 insulin promoter-GFP reporter, high-content imaging; hits give high values; 190,000 compounds, 0.3% hits; z-score at 5 µM;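 active = z-score above 3 at 5 µM with at least 500 cells counted in the well; inconclusive = wells under 500 cells, flagged as cytotoxic or low count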
Tb hexokinase: blocks Trypanosoma brucei hexokinase 1 activity; recombinant TbHK1, G6PDH-coupled NADH A340; inhibition, % at 10 µM; 220,000 compounds, 0.11% hits; AID 1430;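 active = inhibition of 50% or more in the single-dose primary screen; inactive = inhibition below 50%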
b-catenin transl: alters nuclear translocation of beta-catenin in HeLa cells; immunofluorescence imaging; nuclear translocation activity, % at 5 µM; 190,000 compounds, 0.3% hits; AID 1665;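 active = nuclear translocation activity above 50% at 5 µM, with a well cell count of 50 or more; inconclusive = wells under 50 cells across six images, flagged as toxic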;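 note: per-cell ratio of nuclear to cytoplasmic median beta-catenin stain intensity; plate controls were DMSO negative control for no effect and GSK-3 inhibitor IX positive control for full effect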
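test system = HeLa cells, endogenous beta-catenin | dosing = single 5 µM dose plus 0.02–20 µM confirmation series | times = compound treatment 24 h, 37°C, 5% CO2 | technique = beta-catenin immunofluorescence imaging with DAPI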
MT stabilize HCS: microtubule stabilization, imaging screen; 200,000 compounds, 0.83% hits; % tubulin-high responders, % at 10 µM; HeLa tubulin immunostaining HCS, 24 h; share of cells brighter than vehicle mean+2SD; AID 2205;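 active = plate Z-score above 3 for both tubulin-high and condensed-nucleus cell shares, with cell loss under 80%, at 10 µM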;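 note: anti alpha tubulin signal scored within the nucleus-defined area of each cell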
Autophagy mod: modulators of autophagy; MEF GFP-LC3 puncta imaging; test concentration mostly 10 µM; calls only at 10 µM (by protocol); 190,000 compounds, 0.98% hits; AID 463193;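 active = percentage of spot-positive cells more than 3 SD above its plate mean, without a fluorescence outlier flag or 80% toxicity; inconclusive = no clear call, values can overlap the other calls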;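 note: spot-positive cell cutoff set from DMSO-treated cells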
Starred values were filed as active, the others as inactive; i = inactive; ? = inconclusive; · = no result shown; + = active, no number.

SMILES	Ins promoter up	Tb hexokinase	b-catenin transl	MT stabilize HCS	Autophagy mod
Cc1ccc(Nc2nc(Oc3ccc(=O)[nH]n3)nc(N(C)C)n2)cc1	-0.26	7	-2	2	+
O=C(COC(=O)C1(c2ccc(F)cc2)CCCC1)N1CCc2ccccc21	-0.89	0	·	1	i
C/C(CC(=O)Nc1cc(Cl)ccc1C)=N\NC(N)=O	0.76	-5	0	·	·
COc1ccc(NS(=O)(=O)c2cc([N+](=O)[O-])ccc2N/N=C\c2c(C)[nH]c3ccccc23)cc1	·	-19	·	4	+
CC(=O)Nc1sc(N)nc1-c1ccccc1	0.23	-1	·	5	+
COCc1c(C(=O)OC/C(O)=C(\C#N)c2nc3ccccc3[nH]2)oc2ccccc12	·	-16	1	1	i
COc1ccc(CCN2C(=O)c3cccc4c(C(=O)N5CCCCC5)ccc(c34)C2=O)cc1OC	0.08	-23	-2	5	+
CCOc1ccc2nc(N3CCCCCC3)sc2c1	·	-1	·	5	i
O=C(N/N=C/c1ccco1)C1COc2ccccc2O1 (configuration not stated)	0.25	-5	1	3	i
Cc1cnc(C(=O)Nc2ccc(N3CCN(C(=O)OC(C)(C)C)CC3)cc2)cn1	-0.43	0	68*	39*	i
CCN1CCN(Cc2ccc(NC(=O)c3cc(NC(=O)N4CCNC4=O)cc(OC)c3)cc2C(F)(F)F)CC1	-0.69	6	0	·	·
CCc1nnc(NS(=O)(=O)c2ccc(N=CC3=C(O)CC(C)(C)CC3=O)cc2)s1	-0.18	-34	-1	4	i
CCCC(=O)Nc1c(-c2ccccc2)c(=O)c(C)nn1-c1ccc(C)cc1	0.76	-15	0	·	·
C=C(C)CNC(=S)N/N=C/c1ccco1	-0.14	-43	-1	·	·
O=C(OCCN1C(=O)c2cccc3c(N4CCOCC4)ccc(c23)C1=O)c1cc(Cl)cc(Cl)c1	0.02	33	·	30*	+
Cc1c(C(=O)OCC(=O)N(C)C2CCS(=O)(=O)C2)oc2ccc(Br)cc12 (configuration not stated)	-0.76	-2	-3	·	·
c1ccc2c3c([nH]c2c1)-c1[nH]ncc1CC3	0.77	-2	-1	5	i
Cc1nc2c3cc(F)ccc3n(CCN3CCCCC3)c2s1	-0.64	-8	49	14*	i
Cc1cc(C)c2ccc3c(C)c(C)nc3c2[nH]1	-0.77	-11	5	7	+
CC1=CC(C)(C)N(S(=O)(=O)c2ccc(C)cc2)c2ccc(C)cc21	-2.9	12	·	10	+
O=S(=O)(Nc1ccc(C(F)(F)F)cn1)c1ccccc1	1.2	-4	1	·	·
CCc1ccccc1NC(=O)Cn1nnc(C(=O)NCc2cccs2)c1N	-0.3	-6	1	30*	i
O=C(c1cc2cc([N+](=O)[O-])ccc2oc1=O)N1CCN(c2ncccn2)CC1	0.77	-11	·	1	+
COc1ccc(Cl)cc1S(=O)(=O)n1cnc2ccccc21	1.8	5	2	26*	i
COc1cc(OC)cc(C(=O)Nc2cccc(C(C)=O)c2)c1	3.5*	0	·	2	i
SMILES	Ins promoter up	Tb hexokinase	b-catenin transl	MT stabilize HCS	Autophagy mod
CCCNC(=O)COC(=O)c1ccccc1C(=O)c1ccc(Cl)c([N+](=O)[O-])c1	-0.35	2	-1	4	i
COc1ccc(N=C2S/C(=C\c3ccc(N4CCOCC4)o3)C(=O)N2CCc2c[nH]c3ccccc23)cc1	·	-14	·	4	+
O=C(OCC(=O)N1CCc2ccccc2C1)c1cc(=O)[nH]c2ccccc12	-0.41	-17	0	·	·
CCCc1nc2oc(C(=O)c3ccccc3)c(N)c2c2c1COC(C)(C)C2	?	-17	·	1	i
Cc1ccc(-n2ncc3c(N4CCCC4)ncnc32)c(C)c1	·	2	-4	3	i
COc1cc(NC(=O)c2ccc(F)cc2)c(OC)cc1NC(=O)CN1CCOCC1	·	-9	0	2	+
O=C(/C=C/c1ccco1)Nc1cc(Cl)ccc1C(=O)O	·	17	0	2	i
O=C(COC(=O)c1ccc(NS(=O)(=O)c2cccs2)cc1O)Nc1nc2ccccc2s1	-0.06	-1	-2	3	i
CCOCCCNc1nc2c(C)cccn2c(=O)c1/C=C1\SC(=S)N(C(C)CC)C1=O (configuration not stated)	·	-30	-1	·	·
CCc1ccc(OCC(=O)N(C)C)c(Br)c1	-0.68	1	1	4	+
O=C(CSc1ccc2nnc(-c3ccccn3)n2n1)NCc1ccco1	0.79	-9	0	2	+
O=[N+]([O-])c1ccc(Nc2c3ccccc3nc3ccccc23)cc1	-0.84	-1	1	2	+
CCCN(Cc1cc2cc(C)ccc2[nH]c1=O)C(=O)c1cccc([N+](=O)[O-])c1	0.14	-13	1	·	·
CCN1C(=O)C(CC(=O)N2CCN(C(c3ccccc3)c3ccccc3)CC2)N(CC)C1=O (configuration not stated)	0.47	-10	·	3	+
Cc1nn(-c2ccccc2)c(C)c1/C=N/NC(=O)c1cc(-c2ccccc2)n[nH]1	-0.92	-7	80*	14*	i
CCOc1cc(C#N)c(NC(=O)c2cccnc2)cc1OCC	·	3	·	39*	i
Cc1ccc(NC(=O)Cn2nc(C)c(S(=O)(=O)N(C)C)c2C)cc1C	0.15	3	-3	3	i
CCOC(=O)c1[nH]c(C)c(C(=O)c2cc(F)ccc2F)c1C	-1.8	-2	55*	13	+
Cc1ccc(S(=O)(=O)NCCC(=O)N2CCN(Cc3ccccc3)CC2)cc1	-0.38	-2	0	3	i
COc1cccc(C(=O)NC2CCN(C(=O)N3CCCCC3)CC2)c1	-0.81	4	-2	4	i
CCOc1ccc(NC(=O)/C(C#N)=C/c2ccc(N3CCCC3)c(C)c2)cc1	-0.3	-7	5	3	+
O=C1CCCC2=C1C(c1cccs1)Nc1ccc3ncccc3c12 (configuration not stated)	-0.39	-11	1	4	i
CCN1CCCC1CNC(=O)c1cc2c(-c3cccc(OC)c3)nn(C)c2s1 (configuration not stated)	-0.87	-8	·	4	i
C#CCSc1nccc(-c2nn(-c3ccc(C)cc3)ccc2=O)n1	0.04	-31	-1	3	i
COc1ccc(/C=C2/SC(=O)NC2=O)cc1	-0.19	-42	1	3	i
